T cruzi growth-1: T. cruzi intracellular proliferation inhibitors, primary screen, cell-based, beta-gal Tulahuen parasites, NIH3T3 host, luminescence; T. cruzi beta-gal in NIH3T3, GalScreen luminescence, 90 h; inhibition, % at 8.34 µM; 5.9% of 77,000 active;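 active = mean inhibition above about 93%, with at least 55% of replicates each passing it, limit read from the data, passing the limit was not always enough; inconclusive = only one of those two conditions holds; inactive = neither condition holds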
IDH1 R132H inh: inhibitors of IDH1 R132H reductase, primary screen, biochemical, plate reader, single point | Isocitrate dehydrogenase [NADP] cytoplasmic (Homo sapiens), O75874 | diaphorase/resazurin fluorescence, 60 min | inhibition, % at 10 µM | 0.18% of 70,000 active; in the data active = inhibition above about 34%; inconclusive = no clear call, values can overlap the other calls; inactive = below about 11%
GASC1 inh: inhibitors of GASC-1 (KDM4C) histone demethylase, primary screen, biochemical, single concentration HTS. Lysine-specific demethylase 4C (Homo sapiens), Q9H3R0. GST-KDM4C 2-372, H3K9me3 peptide, LANCE TR-FRET. inhibition, % at 12.5 µM. 0.15% of 96,000 active. AID 720574, 2013;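 active = mean replicate inhibition above about 25%, with at least 55% of replicates also reaching it, limit read from the data, passing the limit was not always enough; inconclusive = only one of those two conditions met; inactive = neither condition met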
Target sequence (Q9H3R0 2-372 limits assumed): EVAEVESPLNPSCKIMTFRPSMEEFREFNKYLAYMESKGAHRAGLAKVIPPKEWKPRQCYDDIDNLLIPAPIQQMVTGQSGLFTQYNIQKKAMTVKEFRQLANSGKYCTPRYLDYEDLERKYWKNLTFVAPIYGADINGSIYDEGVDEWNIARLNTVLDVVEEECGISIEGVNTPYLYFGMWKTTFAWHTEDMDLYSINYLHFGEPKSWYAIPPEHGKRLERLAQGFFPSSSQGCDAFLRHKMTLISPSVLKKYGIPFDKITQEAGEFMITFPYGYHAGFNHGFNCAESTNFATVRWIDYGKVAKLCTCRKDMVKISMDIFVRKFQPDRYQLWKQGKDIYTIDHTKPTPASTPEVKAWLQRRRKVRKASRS
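Compound: one test concentration per compound; Material: GST-GASC-1 enzyme fragment 2-372; Amount: GASC-1 enzyme at 10 nM final in reaction; Also added: H3K9me3 peptide substrate, Fe(II), 2-oxoglutarate; Technique: LANCE TR-FRET; Times: 30 min demethylation and 1 h detection at room temperature.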
T cruzi growth-2: T. cruzi intracellular proliferation inhibitors, confirmation, cell-based, NIH3T3 host, beta-gal parasite, luminescence, cherry-pick; shares compounds with T cruzi growth-1; T. cruzi beta-gal in NIH3T3, GalScreen luminescence, 90 h; inhibition, % at 8.35 µM; 72% of 5,600 active;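 active = mean replicate inhibition above about 95% and at least 55% of replicates individually reaching it, limit read from the data; inconclusive = only one of the two criteria is met; inactive = neither criterion is met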
T cruzi growth-3: inhibitors of intracellular T. cruzi replication, confirmation, NIH3T3 host cells, beta-gal parasites, cherry-pick, set 2; shares compounds with T cruzi growth-1; T. cruzi beta-gal in NIH3T3, GalScreen luminescence, 90 h; inhibition, % at 2.09 µM; 21% of 5,600 active;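 active = mean inhibition above about 95%, with at least 55% of replicates also reaching it, limit read from the data; inconclusive = meets just one of the two conditions; inactive = meets neither condition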
NIH3T3 tox: cytotoxicity in mouse NIH/3T3 fibroblasts, confirmation, cytotoxicity control for T. cruzi proliferation inhibitor project, cell-based, cherry-pick, single point | shares compounds with T cruzi growth-1 | NIH/3T3 viability, CellTiter-Glo ATP luminescence, 90 h | cytotoxicity (signal decrease), % at 8.35 µM | 14% of 5,600 active;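 active = mean signal decrease across replicates above about 35% based on untreated-well scatter, with enough replicates individually passing, limit read from the data; inconclusive = no rule stated though some were filed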
3T3 cytotox 2: NIH/3T3 fibroblast cytotoxicity, confirmation, cytotoxicity control, cell-based, cherry-pick, single point, set 2 | shares compounds with T cruzi growth-1 | NIH/3T3 viability, CellTiter-Glo ATP luminescence, 90 h | inhibition, % at 24.9 µM | 56% of 5,600 active;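 active = mean loss of cell viability signal at or above a set limit, and enough replicates individually reaching it; inconclusive = meets only the mean limit or only the replicate share; inactive = meets neither condition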
Of the large screens only hits and unclear results are named; the others gave an inactive call (follow-up assays come after a bar, where shown). The sample as a whole holds a higher share of hits than the screen did.

COc1ccc(S(=O)(=O)N[C@H]2CC[C@@H](CCNC(=O)Cc3ccccn3)O[C@@H]2CO)cc1	none
C[C@H](CO)N1C[C@H](C)[C@@H](CN(C)Cc2ccccc2)Oc2cc(C3=CCCC3)ccc2S1(=O)=O	none
C[C@H]1CCCCO[C@@H](CN(C)C(=O)c2ccccc2)[C@@H](C)CN([C@@H](C)CO)C(=O)c2cc(NC(=O)Nc3ccc(F)cc3)ccc2O1	T cruzi growth-1 inconclusive | T cruzi growth-2 115 | T cruzi growth-3 inactive | NIH3T3 tox inactive | 3T3 cytotox 2 inactive
C[C@@H]1CCCCO[C@H](CN(C)C(=O)c2ccccc2)[C@H](C)CN([C@@H](C)CO)C(=O)c2cc(NC(=O)Nc3ccc(C(F)(F)F)cc3)ccc2O1	T cruzi growth-1 inconclusive (no result: IDH1 R132H inh) | T cruzi growth-2 101.0 | T cruzi growth-3 111.6 | NIH3T3 tox inactive | 3T3 cytotox 2 48.5
CCC(=O)N1[C@H](CO)[C@@H](c2ccccc2)C12CN(Cc1cc(F)ccc1F)C2	none (no result: T cruzi growth-1, IDH1 R132H inh)
CC(C)C#Cc1ccc2c(c1)O[C@@H](CN(C)C(=O)c1ccccc1)[C@@H](C)CN([C@H](C)CO)S2(=O)=O	none
O=S(=O)(Cc1ccccc1)N1CCCCN2[C@H](C1)[C@@H](c1ccc(-c3ccccc3)cc1)[C@@H]2CO	T cruzi growth-1 115 (no result: IDH1 R132H inh) | T cruzi growth-2 101 | T cruzi growth-3 inactive | NIH3T3 tox inactive | 3T3 cytotox 2 96
CO[C@@H]1CN(C)C(=O)c2cc(NC(=O)c3cccc(F)c3)ccc2OC[C@H](C)N(C(C)=O)C[C@@H]1C	none
C[C@@H]1CN([C@H](C)CO)C(=O)c2cc(NC(=O)Nc3ccc(C(F)(F)F)cc3)ccc2O[C@@H](C)CCCCO[C@@H]1CN(C)C(=O)c1ccccc1	none (no result: IDH1 R132H inh)
O=S(=O)(c1cccc(F)c1)N1CC[C@@H]2[C@@H](CO)Nc3ccc(C#Cc4ccccc4F)cc3[C@@H]21	T cruzi growth-1 inconclusive (no result: IDH1 R132H inh) | T cruzi growth-2 104 | T cruzi growth-3 112 | NIH3T3 tox inactive | 3T3 cytotox 2 inactive
C[C@H]1CN([C@@H](C)CO)C(=O)c2c(c3ccccc3n2C)-c2ccccc2CO[C@@H]1CN(C)S(=O)(=O)c1cn(C)cn1	none (no result: IDH1 R132H inh)
C[C@H](CO)N1C[C@H](C)[C@@H](CN(C)Cc2ccc(C(=O)O)cc2)Oc2c(NC(=O)c3nc4ccccc4s3)cccc2C1=O	none
COC(=O)C[C@@H]1CC[C@@H]2[C@@H](COc3ccc(NC(=O)C4CC4)cc3C(=O)N2C)O1	none (no result: IDH1 R132H inh)
C[C@H](CO)N1C[C@H](C)[C@H](CN(C)S(C)(=O)=O)Oc2cc(C#Cc3ccccc3)ccc2S1(=O)=O	none
CC(C)NC(=O)N1CCCCN2[C@H](CO)[C@@H](c3ccc(C#Cc4ccccc4F)cc3)[C@H]2C1	T cruzi growth-1 112 (no result: IDH1 R132H inh) | T cruzi growth-2 100 | T cruzi growth-3 inactive | NIH3T3 tox inactive | 3T3 cytotox 2 103
CC(=O)Nc1ccccc1NC(=O)COc1cc(Cl)c(Cl)cc1Cl	none (no result: T cruzi growth-1, GASC1 inh)
C[C@@H]1CCCCO[C@@H](CN(C)Cc2ccc(Cl)c(Cl)c2)[C@H](C)CN([C@H](C)CO)C(=O)c2cc(NC(=O)Nc3ccc4c(c3)OCO4)ccc2O1	none
CNC[C@@H]1Oc2cc(C#Cc3ccncc3)ccc2S(=O)(=O)N([C@@H](C)CO)C[C@H]1C	none (no result: T cruzi growth-1)
C[C@@H]1CN([C@H](C)CO)C(=O)c2cccc(NC(=O)c3ccncc3)c2O[C@@H]1CN(C)Cc1ccc2c(c1)OCO2	none
Cc1cccc(-c2ccc([C@H]3[C@H](CO)N4CCCCN(C(=O)NC(C)C)C[C@@H]34)cc2)c1	T cruzi growth-1 106 (no result: IDH1 R132H inh) | T cruzi growth-2 107 | T cruzi growth-3 inactive | NIH3T3 tox inactive | 3T3 cytotox 2 96
CNC(=O)C[C@H]1CC[C@H]2[C@@H](COc3ccc(NC(=O)c4cccs4)cc3C(=O)N2C)O1	none (no result: IDH1 R132H inh)
